Data set [1] is described as follows: Photorelease activity of the compound in CH3CN at 532nm laser light measured upto 60 mins under air condition by HPLC analysis relative to control. Type of data set: ADME. Details: dose or concentration left out as unconfirmed. To be noted: 1 h.
Data set [2] is described as follows: Photorelease activity of the compound in aqueous medium at 30 uM measured after 1 hr under dark condition by UV-vis spectroscopy analysis. Type of data set: ADME. The conditions noted are these: buffer.
Data set [3] is described as follows: Dark toxicity in human A549 cells assessed as cell viability at 10 uM under dark condition and measured after 72 hrs by CCK-8 method relative to control. The conditions noted are these: read-out: Activity. Type of data set: cell-based. The essentials:
(§1)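 A549, HaCaT and HeLa cells seeded at 2 × 10^3 cells/well in phenol red-free DMEM with 10% FBS. After 24 h, medium replaced with 1% DMSO containing 10 μM compound. After 90 min, one plate kept dark and one exposed to 530 or 650 nm LED (30 mW) for 15 min. Plates incubated 72 h, then CCK-8 read at 450 nm. Viability taken relative to dark control. Triplicates (HaCaT six).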

Data set [4] in a line: Dark toxicity in human HaCaT cells assessed as cell viability at 10 uM under dark condition and measured after 72 hrs by CCK-8 method relative to control. The conditions noted are these: read-out: Activity. Type of data set: cell-based. The method in brief: as §1
Data set [5] concerns AD293. Description: Cytotoxicity against human AD293 cells assessed as cell viability at 0.1 to 10 uM incubated for 24 hrs by MTT assay. Type of data set: toxicity, cell-based. To be noted: ad293, 24 h, dose 0.1-10 µM. The essentials: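 AD293 cells seeded at 4 × 10^4 cells/well in DMEM with 10% FBS. Next day, compound (100 nM, 1 μM, 10 μM) or vehicle added in serum-free DMEM for 24 h, no irradiation. MTT (5 mg/mL reagent) added for 3 h at 37 °C, formazan dissolved in DMSO, absorbance read at 590 nm. Triplicate wells, four independent experiments.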

A short description of data set [6]: Thermal stability of compound in DMSO-d6 at 37.5 degree C measured after 2 days by 1H NMR spectroscopy analysis relative to control. Type of data set: physicochemical. The conditions noted are these: 48 h; time 2 day. The method in brief: (§2)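 Compound in DMSO-d6 followed by 1H NMR. Degradation taken from the intensity of three signals (one resiquimod, one BODIPY, and the linkage NH), each relative to the DMSO-d6 internal standard, and the three averaged.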

Data set [7] can be described thus: Photorelease activity of the compound in CH3CN assessed as retention time under 532nm laser light by HPLC analysis. The data set is classed as physicochemical.
The nature of data set [8]: Dark toxicity in human HeLa cells assessed as cell viability at 10 uM under dark condition and measured after 72 hrs by CCK-8 method relative to control. The data set is classed as cell-based. To be noted: read-out: Activity. The essentials:
as §1

The nature of data set [9]: Photophysical property of the compound assessed as fluorescence quantum yield. The data set is classed as physicochemical.
The nature of data set [10]: Photorelease activity of the compound in DMSO-d6 measured after 1 hr under 532nm YAG laser radiation by 1H NMR spectroscopy analysis relative to control. The data set is classed as ADME.
Data set [11] is described as follows: Thermal stability of compound in DMSO-d6 at 37.5 degree C measured before 24 hrs by 1H NMR spectroscopy analysis. The data set is classed as physicochemical. The essentials:
as §2

Data set [12] can be described thus: Phototoxicity in human HeLa cells assessed as cell viability at 10 uM under 530 ot 650nm 30 mW LED light irradiation and measured after 72 hrs by CCK-8 method relative to control. The data set is classed as functional. To be noted: light or radiation study, read-out: Activity. The method in brief:
as §1

The nature of data set [13]: Thermal stability of compound in DMSO-d6 at 37.5 degree C measured after 1 day by 1H NMR spectroscopy analysis relative to control. The data set is classed as physicochemical. To be noted: 24 h. The essentials: as §2
A short description of data set [14]: Photosensitizing ability of the compound assessed as singlet oxygen quantum yield under 600nm monochromatic light irradiation by DPBF based assay relative to control. The data set is classed as functional. The method in brief:
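Singlet oxygen generation followed by the decrease in DPBF absorbance under irradiation. DPBF (20–25 μm) used at 5–10-fold excess over compound (2.5–5 μm).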

The target of data set [15] is T1, Toll-like receptor 7 (Homo sapiens) (UniProt Q9NYK1).
T1 sequence (whole entry): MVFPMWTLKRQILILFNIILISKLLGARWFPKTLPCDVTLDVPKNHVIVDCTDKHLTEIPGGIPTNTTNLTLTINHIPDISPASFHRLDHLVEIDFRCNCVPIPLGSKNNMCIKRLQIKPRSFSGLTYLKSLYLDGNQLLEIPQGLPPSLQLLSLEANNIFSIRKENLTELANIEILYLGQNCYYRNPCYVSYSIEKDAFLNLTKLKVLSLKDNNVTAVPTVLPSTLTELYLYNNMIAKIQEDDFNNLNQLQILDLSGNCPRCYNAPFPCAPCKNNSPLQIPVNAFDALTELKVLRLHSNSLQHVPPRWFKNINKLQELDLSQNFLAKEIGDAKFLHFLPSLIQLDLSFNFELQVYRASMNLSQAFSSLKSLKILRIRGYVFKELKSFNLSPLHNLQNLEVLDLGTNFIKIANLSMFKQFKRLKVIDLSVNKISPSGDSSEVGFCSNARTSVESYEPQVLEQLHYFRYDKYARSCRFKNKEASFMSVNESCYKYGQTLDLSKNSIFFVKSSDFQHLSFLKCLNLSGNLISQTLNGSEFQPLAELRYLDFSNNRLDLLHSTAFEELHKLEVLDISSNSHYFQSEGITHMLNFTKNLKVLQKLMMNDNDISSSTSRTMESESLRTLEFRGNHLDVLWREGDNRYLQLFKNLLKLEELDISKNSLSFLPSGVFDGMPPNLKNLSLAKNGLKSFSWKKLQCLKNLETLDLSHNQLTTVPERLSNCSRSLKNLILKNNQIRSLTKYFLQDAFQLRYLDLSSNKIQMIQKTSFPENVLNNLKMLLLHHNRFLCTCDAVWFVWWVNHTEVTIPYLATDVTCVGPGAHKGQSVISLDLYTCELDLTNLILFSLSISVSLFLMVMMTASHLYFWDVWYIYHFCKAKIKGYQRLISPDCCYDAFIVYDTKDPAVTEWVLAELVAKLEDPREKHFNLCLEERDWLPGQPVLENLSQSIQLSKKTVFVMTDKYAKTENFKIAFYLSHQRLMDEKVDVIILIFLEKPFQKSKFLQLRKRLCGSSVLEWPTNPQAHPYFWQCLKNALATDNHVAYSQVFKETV
Description: Activation of TLR7 in human AD293 cells assessed as IkappaB-alpha degradation at 10 uM preincubated with NAC followed by compound addition and measured after 30 mins under 650nm red light irradiation by Western blot analysis. Type of data set: cell-based. The conditions noted are these: filed as activator. The essentials:
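Stable TLR7-expressing AD293 line made by TLR7 plasmid transfection and hygromycin B selection (250 μg/mL, 10 days). Cells pretreated with N-acetyl-cysteine, then given 10 μM compound, with or without 30 min 650 nm red-light irradiation. Lysates run on 10% SDS-PAGE and blotted to PVDF. Total IκB probed (1:1000) with GAPDH loading control, ECL detection. Means of three experiments.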

A short description of data set [16]: Photorelease activity of the compound in aqueous medium assessed as reduction in lamda maximum at 30 uM measured after 1 hr under 525 nm LED light radiation by UV-vis spectroscopy analysis. The data set is classed as ADME. The conditions noted are these: buffer.
The nature of data set [17]: Photorelease activity of the compound in CH3CN at 532nm laser light measured upto 60 mins under argon condition by HPLC analysis relative to control. Details: dose or concentration left out as unconfirmed. To be noted: 1 h. The data set is classed as ADME.
The nature of data set [18]: Thermal stability of compound in DMSO-d6 at 37.5 degree C measured after 3 days by 1H NMR spectroscopy analysis relative to control. The data set is classed as physicochemical. To be noted: 72 h; time 3 day. The essentials:
as §2

The nature of data set [19]: Phototoxicity in human HaCaT cells assessed as cell viability at 10 uM under 530 ot 650nm 30 mW LED light irradiation and measured after 72 hrs by CCK-8 method relative to control. The data set is classed as functional. The conditions noted are these: light or radiation study, read-out: Activity. The method in brief: as §1
Data set [20] is described as follows: Phototoxicity in human A549 cells assessed as cell viability at 10 uM under 530 ot 650nm 30 mW LED light irradiation and measured after 72 hrs by CCK-8 method relative to control. The data set is classed as functional. To be noted: A549, light or radiation study, read-out: Activity. The essentials:
as §1

Data set [21] concerns AD293. As to the kind of experiment: Effect on morphological changes in human AD293 cells at 10 uM. The data set is classed as functional, cell-based. The method in brief: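 AD293 cells treated with 10 μM compound, followed by LED irradiation or kept unirradiated, then morphology examined by microscopy.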
In data set [22] the test system is AD293. As to the kind of experiment: Effect on morphological changes in human AD293 cells stable expressing TLR7 at 10 uM pretreated with N-Acetylcysteine for 30 mins followed by compound addition and measured after 30 mins under LED light irradiation at 650 nm by microscopic analysis. Type of data set: functional, cell-based. The method in brief:
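TLR7-stable AD293 cells seeded at 20,000/well. After 24 h, medium switched to Opti-MEM. 1 h later, 10 mM N-acetyl-cysteine added. 30 min after that, cells given 10 μM compound and exposed to 650 nm LED for 30 min, or shielded from light as control. Cells observed by microscope 24 h after drug treatment.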

Activity calls are given as the source filed them. The calls are words filed in the database; no cut-off is given here.

Turning to `CCOCc1nc2c(NC(=O)OCC3=C4C(C)=CC(C)=[N+]4[B-](F)(F)n4c(C)cc(C)c43)nc3ccccc3c2n1CC(C)(C)O`, the Activity in [1] is listed as ~ 68%; in [2], “Not_active”; in the data set on AD293 [5] it was “Toxic”; in [6] it was 22%; in [9], 0.809; in data set [10], 100%. In addition, the Activity entry in data set [11] was “Not_active”; in data set [13], 12%; in [14] it was 3.2%; in data set [16] it was “Active”; in data set [17], ~ 77%; in [18], 31%. Further, the figures for the viability at 72 h, 10 µM in [3], in [4] and in data set [8] were 19%, 6% and 2%, respectively. The Retention_time in [7] is recorded as 6.8 min. Also, the viability at 10 µM stood at 54% in data set [12] and 88% in data set [19]. Besides, the outcome in data set [15] was Active.
As for `CCOCc1nc2c(N)nc3ccccc3c2n1CC(C)(C)O` [RESIQUIMOD], the viability at 72 h, 10 µM stood at 19% in [3], 32% in data set [4] and 4% in data set [8]. Moreover, the viability at 10 µM in data set [20] stood at 21%. Also, the outcome in data set [15] was Active. The result in the data set on AD293 [21] and with AD293 [22] was inactive.
Take `CC1=CC(C)=[N+]2C1=C(CO)c1c(C)cc(C)n1[B-]2(F)F`: the Activity result in the data set with AD293 [5] is “Toxic”; in [9], 0.835; in data set [14], 7%. Further, the Retention_time in data set [7] was 4.15 min.

Values taken from ChEMBL document CHEMBL6103596, “Design, Synthesis, and Biological Evaluation of BODIPY-Caged Resiquimod as a Dual-Acting Phototherapeutic” (J Med Chem, 2025).
